From ChEMBL document CHEMBL3286180, “Efficacious inhaled PDE4 inhibitors with low emetic potential and long duration of action for the treatment of COPD” (J Med Chem, 2014)
Converted amounts (≈) assume the structure as drawn. The source made the active and inactive calls. The rule behind the calls is not given here.

Experiments:
[1] = Aqueous solubility of the compound at pH 7.4; assay type: physicochemical; conditions: aqueous medium
[2] = Half life in rat at 1 mg/kg, iv; assay type: ADME, organism-based; parameters: dose 1 mg/kg, route intravenous; conditions: in vivo
In short: (§1)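 Rat pharmacokinetics were run at 1 mg/kg, given iv or by intratracheal instillation, with 2−3 animals per study.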

[3] = tested on: Rattus norvegicus; assay: Antiinflammatory activity in Sprague-Dawley rat assessed as inhibition of LPS-induced bronchoalveolar lavage neutrophils at lung exposure 1000 to 6000 particles/cm'3, inhalation administered as dry powder; assay type: functional, organism-based
[4] = Fraction unbound in rat plasma; assay type: ADME, cell-free
[5] = tested on: PBMC; assay: Antiinflammatory activity in human PBMC assessed as inhibition of LPS-induced TNFalpha production after 20 hrs by fluorescence linked immunosorbant assay; assay type: functional, cell-based
[6] = tested on: Blood; assay: tissue or blood; conditions: Rattus norvegicus, 20 h, read-out: pIC50 (converted)
[7] = tested on: Rattus norvegicus; assay: Antiinflammatory activity in Sprague-Dawley rat assessed as inhibition of LPS-induced bronchoalveolar lavage neutrophils at 0.03 to 3 mg/ml, inhalation administered as nebulized suspension; assay type: functional, organism-based
In short: (§2)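 Rats were given the compound as an aqueous nebulized aerosol by nose-only inhalation 30 min before LPS challenge. Dose is expressed as mg/mL nebulizer concentration. Lung neutrophilia was the readout, and terminal lung concentration (nM) was measured. Groups held 8−10 animals per treatment.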

[8] = Volume of distribution at steady state in rat at 1 mg/kg, iv; assay type: ADME, organism-based; parameters: dose 1 mg/kg, route intravenous; conditions: in vivo, read-out: Vdss
[9] = Intrinsic clearance in human liver microsomes; assay type: ADME; conditions: read-out: CLH
[10] = Lipophilicity, log D of the compound; assay type: physicochemical; conditions: octanol/water
[11] = tested on: Rattus norvegicus; assay: Antiinflammatory activity in Sprague-Dawley rat assessed as inhibition of LPS-induced bronchoalveolar lavage neutrophils measured as LPS duration at 0.03 to 3 mg/ml, inhalation administered as nebulized suspension; assay type: functional, organism-based
In short: (§3)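 Duration protocol: rats received a nose-only inhalation of nebulized aqueous compound solution 12 h before LPS challenge. Dose is expressed as mg/mL nebulizer concentration. Readout was LPS-induced pulmonary neutrophilia, with terminal lung concentration (nM) measured. Groups held 8−10 animals per treatment.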

[12] = tested on: Rattus norvegicus; assay: Antiinflammatory activity in Sprague-Dawley rat assessed as inhibition of LPS-induced bronchoalveolar lavage neutrophils at 145 to 5238 particles/cm'3, inhalation administered as dry powder; assay type: functional, organism-based
[13] = Intrinsic clearance in rat hepatocytes measured per 10^6 cells; assay type: ADME, cell-based, Hepatocyte; conditions: read-out: CLH
[14] = Clearance in rat at 1 mg/kg, iv; assay type: ADME, organism-based; parameters: dose 1 mg/kg, route intravenous; conditions: in vivo; in short: as §1
[15] = Fraction unbound in human plasma; assay type: ADME, cell-free
[16] = molecular target: 3',5'-cyclic-AMP phosphodiesterase 4B (Homo sapiens, UniProt Q07343); assay: Inhibition of human recombinant PDE4B using [3H]cAMP by packard topcount scintillation counting analysis
[17] = tested on: Rattus norvegicus; assay: Antiinflammatory activity in Sprague-Dawley rat assessed as inhibition of LPS-induced bronchoalveolar lavage neutrophils at 0.03 mg/ml, inhalation administered as nebulized suspension; assay type: functional, organism-based; in short: as §2
[18] = tested on: Rattus norvegicus; assay: Antiinflammatory activity in nasally dosed Sprague-Dawley rat assessed as inhibition of LPS-induced bronchoalveolar lavage neutrophils measured as lung deposited dose administered as […]; assay type: functional
In short: (§4)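 ED80 was derived from the nose-only nebulized-solution dose response in rats dosed 30 min before LPS challenge, with neutrophilia as the readout. ED80 is given as nebulizer concentration, as the matching terminal total lung concentration, and as lung deposited dose estimated from measured filter sample and terminal lung levels.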

[19] = tested on: Rattus norvegicus; assay: Apparent volume of distribution in rat at 1 mg/kg, iv; assay type: ADME, organism-based; parameters: dose 1 mg/kg, route intravenous; conditions: in vivo; in short: as §1
[20] = molecular target: T1, Cytochrome P450 1A2 (Homo sapiens, UniProt P05177); assay: Inhibition of CYP1A2 (unknown origin); assay type: ADME
T1 sequence (P05177 whole entry): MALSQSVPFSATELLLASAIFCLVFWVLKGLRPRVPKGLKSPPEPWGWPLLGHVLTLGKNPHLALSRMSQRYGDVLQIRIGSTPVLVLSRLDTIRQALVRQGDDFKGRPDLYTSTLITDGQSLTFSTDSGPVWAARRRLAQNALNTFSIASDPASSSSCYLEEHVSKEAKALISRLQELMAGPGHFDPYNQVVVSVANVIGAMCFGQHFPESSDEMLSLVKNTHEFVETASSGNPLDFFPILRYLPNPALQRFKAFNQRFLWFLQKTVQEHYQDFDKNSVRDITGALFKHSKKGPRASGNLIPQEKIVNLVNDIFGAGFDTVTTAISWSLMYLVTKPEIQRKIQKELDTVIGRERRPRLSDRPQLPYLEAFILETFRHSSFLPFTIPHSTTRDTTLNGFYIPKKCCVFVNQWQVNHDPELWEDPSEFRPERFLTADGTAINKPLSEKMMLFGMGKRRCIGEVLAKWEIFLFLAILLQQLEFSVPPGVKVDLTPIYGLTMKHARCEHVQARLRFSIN

[21] = tested on: Rattus norvegicus; assay: Antiinflammatory activity in nasally dosed Sprague-Dawley rat assessed as inhibition of LPS-induced bronchoalveolar lavage neutrophils measured as nebulizer concentration administered as […]; assay type: functional; in short: as §4
[22] = molecular target: Cytochrome P450 2C19 (Homo sapiens, UniProt P33261); assay: Inhibition of CYP2C19 (unknown origin); assay type: ADME
[23] = molecular target: Cytochrome P450 2D6 (Homo sapiens, UniProt P10635); assay: Inhibition of CYP2D6 (unknown origin); assay type: ADME
[24] = tested on: Rattus norvegicus; assay: Antiinflammatory activity in nasally dosed Sprague-Dawley rat assessed as inhibition of LPS-induced bronchoalveolar lavage neutrophils measured as lung concentration administered as […]; assay type: functional; in short: as §4
[25] = molecular target: Cytochrome P450 3A4 (Homo sapiens, UniProt P08684); assay: Inhibition of CYP3A4 (unknown origin); assay type: ADME
[26] = tested on: Rattus norvegicus; assay: Antiinflammatory activity in Sprague-Dawley rat assessed as inhibition of LPS-induced bronchoalveolar lavage neutrophils measured as LPS duration at 0.1 mg/ml, inhalation administered as nebulized suspension; assay type: functional, organism-based; in short: as §3
[27] = molecular target: Cytochrome P450 2C9 (Homo sapiens, UniProt P11712); assay: Inhibition of CYP2C9 (unknown origin); assay type: ADME
Sequence of Cytochrome P450 2C9 (P11712 whole entry): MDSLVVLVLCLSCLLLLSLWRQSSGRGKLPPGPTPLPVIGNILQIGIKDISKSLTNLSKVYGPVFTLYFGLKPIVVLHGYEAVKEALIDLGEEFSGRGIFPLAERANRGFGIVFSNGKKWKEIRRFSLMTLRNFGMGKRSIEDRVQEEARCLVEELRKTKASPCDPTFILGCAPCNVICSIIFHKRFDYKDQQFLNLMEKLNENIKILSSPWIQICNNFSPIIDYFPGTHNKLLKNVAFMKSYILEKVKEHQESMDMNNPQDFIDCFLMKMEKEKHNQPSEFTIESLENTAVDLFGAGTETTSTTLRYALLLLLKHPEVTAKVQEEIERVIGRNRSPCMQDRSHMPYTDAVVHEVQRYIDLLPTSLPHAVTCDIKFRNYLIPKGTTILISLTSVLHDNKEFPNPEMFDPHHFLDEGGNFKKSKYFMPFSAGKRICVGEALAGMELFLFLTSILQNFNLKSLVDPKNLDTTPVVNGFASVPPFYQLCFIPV

Sequence of 3',5'-cyclic-AMP phosphodiesterase 4B (Q07343 whole entry): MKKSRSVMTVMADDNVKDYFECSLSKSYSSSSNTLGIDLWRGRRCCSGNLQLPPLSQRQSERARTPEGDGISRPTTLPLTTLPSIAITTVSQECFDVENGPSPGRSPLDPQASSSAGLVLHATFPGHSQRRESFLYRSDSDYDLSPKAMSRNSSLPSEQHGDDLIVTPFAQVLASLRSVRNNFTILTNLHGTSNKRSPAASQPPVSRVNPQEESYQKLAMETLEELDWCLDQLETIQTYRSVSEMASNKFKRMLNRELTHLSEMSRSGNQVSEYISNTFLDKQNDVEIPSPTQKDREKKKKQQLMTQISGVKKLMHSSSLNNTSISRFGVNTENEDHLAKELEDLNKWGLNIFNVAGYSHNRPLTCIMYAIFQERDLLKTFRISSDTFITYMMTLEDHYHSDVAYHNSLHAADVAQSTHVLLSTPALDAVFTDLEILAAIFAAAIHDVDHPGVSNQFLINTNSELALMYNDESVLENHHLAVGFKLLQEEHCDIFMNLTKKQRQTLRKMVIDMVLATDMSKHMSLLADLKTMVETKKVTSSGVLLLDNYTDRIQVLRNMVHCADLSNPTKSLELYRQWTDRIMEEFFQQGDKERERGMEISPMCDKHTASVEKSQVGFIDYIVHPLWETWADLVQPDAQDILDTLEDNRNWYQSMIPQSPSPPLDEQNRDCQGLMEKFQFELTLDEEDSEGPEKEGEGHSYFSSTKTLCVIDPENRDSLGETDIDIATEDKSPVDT
Sequence of Cytochrome P450 2D6 (P10635 whole entry): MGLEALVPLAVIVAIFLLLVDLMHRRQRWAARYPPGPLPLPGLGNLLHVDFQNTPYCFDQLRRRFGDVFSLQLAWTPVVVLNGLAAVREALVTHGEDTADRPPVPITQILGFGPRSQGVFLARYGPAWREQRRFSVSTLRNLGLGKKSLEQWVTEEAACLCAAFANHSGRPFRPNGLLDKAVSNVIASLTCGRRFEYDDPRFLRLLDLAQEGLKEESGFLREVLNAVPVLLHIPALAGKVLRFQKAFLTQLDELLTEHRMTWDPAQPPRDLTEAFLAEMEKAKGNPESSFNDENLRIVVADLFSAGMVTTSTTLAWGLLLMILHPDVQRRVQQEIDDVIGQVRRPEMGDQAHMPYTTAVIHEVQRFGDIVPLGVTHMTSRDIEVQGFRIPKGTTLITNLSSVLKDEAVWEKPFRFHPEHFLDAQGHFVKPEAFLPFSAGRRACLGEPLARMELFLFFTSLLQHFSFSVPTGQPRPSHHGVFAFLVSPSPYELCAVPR
Sequence of Cytochrome P450 2C19 (P33261 whole entry): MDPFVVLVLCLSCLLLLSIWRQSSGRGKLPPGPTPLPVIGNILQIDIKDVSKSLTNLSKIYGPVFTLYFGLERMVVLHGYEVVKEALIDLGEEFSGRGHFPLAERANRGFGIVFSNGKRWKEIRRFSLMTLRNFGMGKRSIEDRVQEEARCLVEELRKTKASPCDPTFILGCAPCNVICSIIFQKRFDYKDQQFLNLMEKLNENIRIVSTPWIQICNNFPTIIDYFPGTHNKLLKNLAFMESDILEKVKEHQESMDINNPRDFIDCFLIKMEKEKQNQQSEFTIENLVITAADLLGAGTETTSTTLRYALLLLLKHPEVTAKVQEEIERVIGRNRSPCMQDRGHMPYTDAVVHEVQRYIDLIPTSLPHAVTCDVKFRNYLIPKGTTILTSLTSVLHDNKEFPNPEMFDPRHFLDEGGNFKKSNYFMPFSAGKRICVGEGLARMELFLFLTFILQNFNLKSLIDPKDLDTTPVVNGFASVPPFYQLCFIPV
Sequence of Cytochrome P450 3A4 (P08684 whole entry): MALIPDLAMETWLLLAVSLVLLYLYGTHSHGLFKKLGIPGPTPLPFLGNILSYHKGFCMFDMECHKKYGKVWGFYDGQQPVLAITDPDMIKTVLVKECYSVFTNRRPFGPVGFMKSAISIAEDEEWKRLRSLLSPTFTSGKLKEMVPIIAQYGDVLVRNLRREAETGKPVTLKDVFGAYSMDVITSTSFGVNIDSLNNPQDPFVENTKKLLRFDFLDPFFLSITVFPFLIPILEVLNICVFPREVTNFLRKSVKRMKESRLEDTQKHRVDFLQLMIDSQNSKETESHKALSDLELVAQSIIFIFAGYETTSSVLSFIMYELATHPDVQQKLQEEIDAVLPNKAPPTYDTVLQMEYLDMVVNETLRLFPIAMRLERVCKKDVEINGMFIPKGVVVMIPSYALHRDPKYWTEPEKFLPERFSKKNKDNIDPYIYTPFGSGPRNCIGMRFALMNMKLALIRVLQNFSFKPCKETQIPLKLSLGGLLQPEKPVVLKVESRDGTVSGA

For `Cc1ccc(O)c(C(=O)N[C@H]2CC[C@@H](NC(=O)c3cc(F)cnc3Oc3ccc(F)c(F)c3)CC2)c1` [UK-500001], the solubility [1] was less than 1 µM, the half-life [2] was 7.6 h and the inhibition [3] was “Active”. The fraction unbound [4] was 0.017, the IC50 [5] was 3.98 nM and the IC50 [6] was 39.8 nM. The inhibition [7] was “inactive”, the Vd [8] was 22 L/kg and the microsomal CLint [9] was 116 µL/min/mg. For the same molecule, the logD [10] was 4.4, the inhibition [11] was “inactive” and the inhibition [12] was “Active”. For the same molecule, the hepatocyte CLint [13] was 76 µL/min/1e6 cells, the clearance [14] was 97 mL/min/kg and the fraction unbound [15] was 0.0017. For the same molecule, the IC50 [16] was 0.631 nM.
Work on `O=C(N[C@H]1CC[C@@H](NC(=O)c2nc3ccccc3[nH]c2=O)CC1)c1cc(F)cnc1Oc1cccc(-c2ccc(O)cc2CN2CCOCC2)c1` yielded an IC50 [16] of 0.316 nM.
In the case of `Cc1csc(C(=O)N[C@H]2CC[C@@H](NC(=O)c3cc(F)cnc3Oc3cccc(-c4ccc(CN5C[C@@H](C)N[C@@H](C)C5)cc4)c3)CC2)n1`, the IC50 [16] is reported as 0.0316 nM.
Molecule `Cc1cc(C(=O)N[C@H]2CC[C@@H](NC(=O)c3cc(F)cnc3Oc3cccc(-c4ccc(CN5C[C@@H](C)N[C@@H](C)C5)c(O)c4)c3)CC2)nn1C` has a solubility [1] of 890 µM (≈ 596 µg/mL), a logD [10] of 2.4 and a fraction unbound [15] of 0.12.
`O=C(N[C@H]1CC[C@@H](NC(=O)c2cc(F)cnc2Oc2cccc(-c3ccc(O)cc3CN3CCOCC3)c2)CC1)c1cncc(O)c1` gave an IC50 [16] of 2.51 nM.
Work on `Cc1cc(C(=O)N[C@H]2CC[C@@H](NC(=O)c3cc(F)cnc3Oc3cccc(-c4cccc(CN5C[C@@H](C)N[C@@H](C)C5)c4O)c3)CC2)nn1C` yielded a solubility [1] of 470 µM (≈ 315 µg/mL), an IC50 [5] of 3.16 nM and a logD [10] of 2.8. It also gave a fraction unbound [15] of 0.091.
Molecule `CN(C)Cc1cc(O)ccc1-c1cccc(Oc2ncc(F)cc2C(=O)N[C@H]2CC[C@@H](NC(=O)c3cccc4oc(=O)[nH]c34)CC2)c1` has an IC50 [16] of 20 nM.
In the case of `Cc1cc(C(=O)N[C@H]2CC[C@@H](NC(=O)c3cc(F)cnc3Oc3cccc(-c4ccc(CN5C[C@@H](C)N[C@@H](C)C5)cc4)c3)CC2)nn1C`, the solubility [1] is reported as 1300 µM (≈ 850 µg/mL), the IC50 [5] is reported as 0.1 nM and the logD [10] is reported as 2.4. The fraction unbound [15] was 0.11.
Work on `Cc1csc(C(=O)N[C@H]2CC[C@@H](NC(=O)c3cc(F)cnc3Oc3cccc(-c4ccc(CN5C[C@@H](C)N[C@@H](C)C5)cc4CN4CCOCC4)c3)CC2)n1.O=C(O)C(F)(F)F` yielded a solubility [1] greater than 1400 µM.
Molecule `Cc1cc(C(=O)N[C@H]2CC[C@@H](NC(=O)c3cc(F)cnc3Oc3cccc(-c4cccc(CN5C[C@@H](C)N[C@@H](C)C5)c4)c3)CC2)nn1C` has a solubility [1] greater than 1500 µM, an IC50 [5] of 0.0794 nM and a logD [10] of 2.1. It also gave a fraction unbound [15] of 0.18.
In the case of `Cc1cc(C(=O)N[C@H]2CC[C@@H](NC(=O)c3cc(F)cnc3Oc3cccc(-c4ccc(CCCN5C[C@@H](C)N[C@@H](C)C5)cc4)c3)CC2)nn1C`, the solubility [1] is reported as 130 µM (≈ 88.6 µg/mL), the half-life [2] is reported as 7 h and the inhibition [17] is reported as “Active”. It also gave an IC50 [5] of 0.0631 nM, an ED80 [18] of 0.6 µg/kg and a Vz/F [19] of 41 L/kg. It also gave a Vd [8] of 21 L/kg, an IC50 [20] greater than 1000 nM and an ED80 [21] of 50 µg/mL (≈ 73.3 µM). The IC50 [22] was greater than 1000 nM, the IC50 [23] was greater than 1000 nM and the logD [10] was 2.6. The ED80 [24] was 60 nM, the IC50 [25] was greater than 1000 nM and the inhibition [26] was “Active”. It also gave a clearance [14] of 68 mL/min/kg, a fraction unbound [15] of 0.045 and an IC50 [16] of 0.02 nM. It also gave an IC50 [27] greater than 1000 nM.
